# Tests used:
# [1] = type: physicochemical; conditions: solutions in aqueous media at pH < 7, prolonged periods (>1 week)
# MDCK cells = assay: Imaging of carbon monoxide in living cells with fluorescent probe COP-1; type: cell-based, Canine; conditions: 10 μM, at 8 and 37 °C, against respective iCORM (50 μM)
# Outline: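 MDCK cells exposed at 37 °C and at 8 °C to test compound (10 μM) or to its CO-depleted product (iCORM, 50 μM) as comparator. Intracellular CO was detected with the CO-selective fluorescent probe COP-1, read as intracellular fluorescence.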
smiles,measurement,setting,value
CC12C(=O)C(C)(C(c3ccccc3)=C1c1ccccc1)C1(Br)C(=O)N(CCNCCN)C(=O)C21.O=C(O)C(F)(F)F.O=C(O)C(F)(F)F (centres unmarked) [oCOm-23],formation of the corresponding iCORM,[1],no sign of the formation
same,CO delivery to cells / increased intracellular CO levels (COP-1),MDCK cells,confirmed
